From PubChem BioAssay
Results filed as inconclusive are left out.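 Rule for the calls, unless noted: active = RAM network inhibition above 8.4% in each of two replicates, 3 SD over the compound average; inconclusive = above 8.4% inhibition in only one replicate; inactive = 8.4% inhibition or less in each replicate.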

Assays:
[1] = S. cerevisiae growth inhibition in permissive medium (OD615), pilot counter-assay for S. cerevisiae lifespan shortening project, permissive growth control (AID 705;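 active = growth inhibition above 25% in both replicates, a cutoff set 3 SD above the mean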); settings: OD615, 24 h, at 10 µM, stronger effect = higher value
In short: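 Timing: 24 h exposure, 30 °C / Material: Saccharomyces cerevisiae strain carrying genetically modified DeaD replicative-lifespan system / Signal: OD at 615 nm / Compound: 10 µM single dose, 0.25% DMSO / Medium: SC raffinose/galactose permissive medium / Evaluation: reduction in yeast growth (OD615)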

[2] = S. cerevisiae growth inhibition in restrictive medium, OD615, pilot screen, restrictive growth control, yeast lifespan reduction project (AID 706;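 active = growth inhibition above a set limit, 3 SD over mean compound inhibition, in both replicates, cut at about 43% in these data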;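 note: modified DeaD lifespan yeast strain shifted to restrictive glucose medium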); settings: OD615, 48 h, at 10 µM, stronger effect = higher value
In short: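 System: Engineered S. cerevisiae DeaD strain | Detection: OD615 | Buffer or medium: CSMM-D glucose medium | Doses: 10 µM compound, 0.25% DMSO | Timing: 4 h pre-growth plus 48 h compound exposure, 30 °C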

[3] = doxorubicin toxicity protection in MRP-1 cells – H69AR cells, CellTiter-Glo, duplicate, MRP-1 activator project, pilot screen (AID 807;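 active = viability increase at or above a cutoff of the median across tested compounds plus 3 SD, cut at about 8.5% in these data, passing the limit was not always enough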;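 note: compound pretreatment 18-22 h then 72 h combined with doxorubicin; 0% = doxorubicin alone and 100% = vehicle without doxorubicin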); settings: H69AR viability with doxorubicin, CellTiter-Glo luminescence; at 10 µM; stronger effect = higher value
[4] = viability of HCT116 without oncogenic beta-catenin – human colon tumor cells, pilot screen (AID 823;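 active = cell viability at or below a set limit in both duplicate runs, the limit being the all-compound median minus 4 SD, cut at about 23% in these data, passing the limit was not always enough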;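 note: 0% = wells killed by 20 µM Hyamine and 100% = untreated DMSO cell wells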); settings: HCT116 beta-catenin knockout viability, CellTiter-Glo, 60 h; at 10 µM; stronger effect = lower value
[5] = viability of PTEN-null HCT116 cells – cell-based, HCT116 clonal line, CellTiter-Glo, pilot screen (AID 824;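 active = viability at or below 27.92% in each of two runs, the all-compound median minus 4 SD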;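 note: 0% = 20 µM Hyamine control and 100% = vehicle cell control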); settings: HCT116 PTEN-deleted viability, 60 h, at 10 µM, stronger effect = lower value
[6] = RAM pathway blockade in budding yeast – dse1pr::URA3 reporter, 5-FOA selection, pilot screen (AID 869;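 active = inhibition over a set limit, the all-compound mean plus 3 SD, in both replicate runs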;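 note: 0% = DMSO wells with no growth and 100% = 10 µM 1-NA-PP1 with full growth; RAM network block rescues cells from 5-FOA so hits raise OD615 growth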); settings: S. cerevisiae dse1pr::URA3 5-FOA growth, OD615, 2 d; at 10 µM; stronger effect = higher value; strain carries analog-sensitive mutant Cbk1 kinase
[7] = RAM signaling pathway blockade in yeast – S. cerevisiae, Pdr1DBD-CYC8 efflux-inhibited sensitized strain, primary screen (AID 1298);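 note: 0% = DMSO untreated cells without growth and 100% = 10 µM 1-NA-PP1 full growth; higher means more yeast growth rescued from 5-FOA killing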; settings: S. cerevisiae cbk1-as DSE1-URA3 strain, 5-FOA growth OD615, 2 d; at 50 µM; stronger effect = higher value

Cc1onc(-c2ccccc2Cl)c1C(=O)Nc1c(C)n(C)n(-c2ccccc2)c1=O
inactive: growth inhibition [1] -7.2% | growth inhibition [2] 3.75% | viability increase [3] 0.84% | viability [4] 104% | viability [5] 103% | inhibition [6] 0.355% | RAM network inhibition [7] 3.34%

CN(C)S(=O)(=O)c1ccc(NC(=O)C2COc3ccccc3O2)cc1 (stereo not given)
inactive: growth inhibition [1] -9.66% | growth inhibition [2] -10.9% | viability increase [3] 0.49% | viability [4] 90.2% | viability [5] 83.8% | inhibition [6] 1.27% | RAM network inhibition [7] 2.63%

Cc1ccc(S(=O)(=O)N2CCC(C(=O)N[C@@H](C)C(=O)NC3CCCCC3)CC2)cc1
inactive: growth inhibition [1] -10.2% | growth inhibition [2] -17.1% | viability increase [3] 3.71% | viability [4] 97.7% | viability [5] 99.8% | inhibition [6] 2.49% | RAM network inhibition [7] 4.41%

Cc1ccccc1-n1c(Cn2c(=O)sc3ccccc32)nnc1SCC(=O)NCC1CCCO1 (stereo not given)
inactive: growth inhibition [1] -3.68% | growth inhibition [2] -12.2% | viability increase [3] 0% | viability [4] 100% | viability [5] 97.9% | inhibition [6] 0.82% | RAM network inhibition [7] 3.19%

Cc1onc(-c2ccccc2)c1C(=O)Nc1ccc2c(c1)OCCO2
inactive: growth inhibition [1] -5.44% | growth inhibition [2] -6.46% | viability increase [3] -0.35% | viability [4] 96.6% | viability [5] 94.9% | inhibition [6] 2.96% | RAM network inhibition [7] 2.34%

CCOc1ccc(N(CC(=O)Nc2ccc3c(c2)OCCO3)S(=O)(=O)c2c(C)noc2C)cc1
inactive: growth inhibition [1] -6.29% | growth inhibition [2] -0.165% | viability increase [3] -3.41% | viability [4] 81.6% | viability [5] 87% | inhibition [6] 3.58% | RAM network inhibition [7] 4.67%

O=C(CN1c2cccc3cccc(c23)S1(=O)=O)NCc1ccc2c(c1)OCO2
inactive: growth inhibition [1] -1.29% | growth inhibition [2] -6.94% | viability increase [3] -3.03% | viability [4] 89.2% | viability [5] 82.6% | inhibition [6] 1.05% | RAM network inhibition [7] 5.12%

CNc1nc(SCC(=O)OC)nc(N2CCOCC2)n1
inactive: growth inhibition [1] -11.7% | growth inhibition [2] -14.8% | viability increase [3] -1.78% | viability [4] 93.9% | viability [5] 89.3% | inhibition [6] 1.14% | RAM network inhibition [7] 3.47%

Cc1nc(Cc2nnc(SCc3nc(N)nc(Nc4ccccc4C)n3)o2)cs1
inactive: growth inhibition [1] -3.24% | growth inhibition [2] 20.5% | viability increase [3] -1.28% | viability [4] 98.7% | viability [5] 97.5% | inhibition [6] 0.85% | RAM network inhibition [7] 5.96%

CCOC(=O)CSc1nc2sc(C(=O)O)c(C)c2c(=O)[nH]1
inactive: growth inhibition [1] 0.2% | growth inhibition [2] -4.45% | viability increase [3] -1.82% | viability [4] 102% | viability [5] 103% | inhibition [6] 1.92% | RAM network inhibition [7] 3.85%

O=C(Cn1cc2c(n1)CCCC2)Nc1ccccc1Cl
inactive: growth inhibition [1] -4.82% | growth inhibition [2] -3.03% | viability increase [3] -1.53% | viability [4] 99.4% | viability [5] 98.9% | inhibition [6] 1.91% | RAM network inhibition [7] 1.47%

O/N=C1/CCCSc2ccccc21
inactive: growth inhibition [1] -7.19% | growth inhibition [2] -16.8% | viability increase [3] -1.24% | viability [4] 96.6% | viability [5] 97.9% | inhibition [6] 0.95% | RAM network inhibition [7] 2.18%

CCOC(=O)C1CCCN(C(=O)c2ccc(CS(=O)(=O)c3ccc(C)cc3)o2)C1 (stereo not given)
inactive: growth inhibition [1] -0.315% | growth inhibition [2] -6.29% | viability increase [3] -2.78% | viability [4] 110% | viability [5] 101% | inhibition [6] 1.16% | RAM network inhibition [7] 3.23%

O=C(O)c1ccccc1C(=O)c1cccs1
inactive: growth inhibition [1] -14.9% | growth inhibition [2] -17.1% | viability increase [3] -0.3% | viability [4] 101% | viability [5] 92.5% | inhibition [6] 0.54% | RAM network inhibition [7] 1.05%

C=CCn1c(=N)n(CC(O)COc2ccccc2OC)c2ccccc21 (stereo not given)
inactive: growth inhibition [1] -4.97% | growth inhibition [2] 0.15% | viability increase [3] -4.19% | viability [4] 73.9% | viability [5] 77.4% | inhibition [6] 1.92% | RAM network inhibition [7] 1.07%

COc1ccc(-c2nn(-c3ccccc3)cc2C(=O)O)cc1
inactive: growth inhibition [1] -8.52% | growth inhibition [2] 1.15% | viability increase [3] -3.69% | viability [4] 105% | viability [5] 97% | inhibition [6] 3.71% | RAM network inhibition [7] 11.1%

Cn1c(C(=O)N2CCN(C3CCCCC3)CC2)cc2c(=O)n(C)c3ccccc3c21
inactive: growth inhibition [1] -0.185% | growth inhibition [2] 4.76% | viability increase [3] -1.32% | viability [4] 105% | viability [5] 101% | inhibition [6] 1.2% | RAM network inhibition [7] 0.21%

COc1ccccc1N1CCN(C(=O)c2sc3nc(-c4ccc(F)cc4)cn3c2C)CC1
inactive: growth inhibition [1] -6.38% | growth inhibition [2] 2.76% | viability increase [3] -1.57% | viability [4] 57.6% | viability [5] 58.8% | inhibition [6] 0.235% | RAM network inhibition [7] 1.42%

COc1ccc(C2C(C(N)=O)=C(C)Nc3nc(-c4ccccc4)nn32)cc1OC (stereo not given)
inactive: growth inhibition [1] -4.7% | growth inhibition [2] -8.15% | viability increase [3] -1.13% | viability [4] 95.3% | viability [5] 95.2% | inhibition [6] 0.78% | RAM network inhibition [7] -0.68%

Cn1c(SCc2nc(-c3ccc(Cl)cc3)no2)nnc1-c1ccco1
inactive: growth inhibition [1] -8.54% | growth inhibition [2] -0.675% | viability increase [3] -2.85% | viability [4] 90.6% | viability [5] 85.6% | inhibition [6] 2.02% | RAM network inhibition [7] 6.31%

COCCNC(=O)CN(c1cc(C(F)(F)F)ccc1Cl)S(C)(=O)=O
inactive: growth inhibition [1] -2.77% | growth inhibition [2] 1.25% | viability increase [3] -0.83% | viability [4] 99.9% | viability [5] 97.5% | inhibition [6] 3.02% | RAM network inhibition [7] 0.87%

CC(C)Cc1nnc(NC(=O)CCN2C(=O)c3ccccc3C2=O)s1
inactive: growth inhibition [1] 5.23% | growth inhibition [2] 16% | viability increase [3] 0.42% | viability [4] 106% | viability [5] 98.4% | inhibition [6] 1.21% | RAM network inhibition [7] 9.47%

C=CCNc1nc2c(c(=O)n(C)c(=O)n2C)n1Cc1ccc(F)cc1
inactive: growth inhibition [1] -0.85% | growth inhibition [2] -2.67% | viability increase [3] -2.03% | viability [4] 63.3% | viability [5] 66.9% | inhibition [6] 0.835% | RAM network inhibition [7] 2.3%

COC(=O)C(C(=O)OC)=C(/C=C/N(C)C)N(C)C
inactive: growth inhibition [1] -16.7% | growth inhibition [2] -1.41% | viability increase [3] -0.39% | viability [4] 99.2% | viability [5] 101% | inhibition [6] 1.26% | RAM network inhibition [7] 2.7%

COCC(=O)NCc1nc2ccccc2n1Cc1ccccc1F
inactive: growth inhibition [1] -7.99% | growth inhibition [2] -15.2% | viability increase [3] -1.11% | viability [4] 98.2% | viability [5] 99.2% | inhibition [6] 1.59% | RAM network inhibition [7] 0.88%
